ChEMBL document CHEMBL1914331, “N-O chemistry for antibiotics: discovery of N-alkyl-N-(pyridin-2-yl)hydroxylamine scaffolds as selective antibacterial agents using nitroso Diels-Alder and ene chemistry” (J Med Chem, 2011)
≈ marks a conversion by molar mass, not a printed value.

Tests used:
[1] = tested on: Staphylococcus aureus; test: Antimicrobial activity against Staphylococcus aureus SG511 assessed after 18 hrs by broth microdilution method; assay type: functional; details: SG511, 18 h
Outline: (§1)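 CLSI broth microdilution in cation-adjusted MHII broth. 20 mM DMSO stocks were diluted to 512 µM, then serially 2-fold, giving final 128–0.0625 µM with 5×10⁵ CFU/mL inoculum. Incubated 18 h at 37 °C. MIC90 was the lowest concentration giving 90% inhibition by visual turbidity versus DMSO wells. Run in triplicate.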

[2] = tested on: Enterococcus faecalis; test: Antimicrobial activity against Enterococcus faecalis ATCC 49532 assessed after 18 hrs by broth microdilution method; assay type: functional; details: ATCC 49532, 18 h; outline: as §1
[3] = tested on: HeLa; test: Cytotoxicity against human HeLa cells; assay type: cell-based
[4] = tested on: Micrococcus luteus; test: Antimicrobial activity against Micrococcus luteus ATCC 10240 after 24 hrs by Kirby-Bauer agar diffusion assay; assay type: functional
Outline: (§2)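 Modified Kirby-Bauer well diffusion. Overnight LB cultures (18–24 h) were standardized in 0.9% saline to 0.5 McFarland and mixed into melted MHII agar at 47–50 °C, giving ~5×10³ CFU/mL. 9 mm wells received 50 µL of 2.0 mM compound in 10:1 MeOH:DMSO. Plates were incubated 24 h at 37 °C, then growth-inhibition zone diameter was measured (mm) by caliper.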

[5] = tested on: PC-3; test: Cytotoxicity against human PC3 cells; assay type: cell-based
[6] = tested on: Staphylococcus aureus; test: Antimicrobial activity against Staphylococcus aureus SG511 after 24 hrs by Kirby-Bauer agar diffusion assay; assay type: functional; outline: as §2
[7] = tested on: Micrococcus luteus; test: Antimicrobial activity against Micrococcus luteus ATCC 10240 assessed after 18 hrs by broth microdilution method; assay type: functional; details: ATCC 10240, 18 h; outline: as §1
[8] = tested on: MCF7; test: Cytotoxicity against human MCF7 cells; assay type: cell-based
[9] = tested on: Enterococcus faecalis; test: Antimicrobial activity against Enterococcus faecalis ATCC 49532 after 24 hrs by Kirby-Bauer agar diffusion assay; assay type: functional; outline: as §2

Structure (SMILES)	MIC90 [1]	MIC90 [2]	MIC90 [7]	Activity [3]	diameter of the inhibition zone (DIZ) [4]	Activity [5]	diameter of the inhibition zone (DIZ) [6]	Activity [8]	diameter of the inhibition zone (DIZ) [9]
CO[C@H]1C=CCC[C@@H]1N(O)c1ccc(Br)cn1 (racemic)	≥ 128 µM	> 128 µM	4 µM (≈ 1.2 µg/mL)	Non-toxic	34 mm	Non-toxic	18 mm	Non-toxic	20 mm
C=C(C)C(C)N(O)c1cc(C)on1 (racemic)	> 128 µM	> 128 µM	64 µM (≈ 11.7 µg/mL)	Non-toxic	21 mm	Non-toxic	0 mm	Non-toxic	13 mm
C=C(C)C(C)N(O)c1cccc(CC)n1 (racemic)	> 128 µM	> 128 µM	2 µM (≈ 0.413 µg/mL)	Non-toxic	52 mm	Non-toxic	11 mm	Non-toxic	22 mm
C=C(C)C(C)N(O)c1ncccc1C (racemic)	> 128 µM	> 128 µM	16 µM (≈ 3.08 µg/mL)	Non-toxic	25 mm	Non-toxic	10 mm	Non-toxic	19 mm
C=C(C)C(C)N(O)c1ccc(Br)cn1 (racemic)	> 128 µM	> 128 µM	4 µM (≈ 1.03 µg/mL)	Non-toxic	35 mm	Non-toxic	17 mm	Non-toxic	19 mm
C=C(C)C(C)N(O)c1ccc(I)cn1 (racemic)	> 128 µM	> 128 µM	2 µM (≈ 0.608 µg/mL)	Non-toxic	38 mm	Non-toxic	12 mm	Non-toxic	19 mm
C=C(C)C(C)N(O)c1ncc(Cl)cc1Cl (racemic)	> 128 µM	> 128 µM	16 µM (≈ 3.95 µg/mL)	Non-toxic	27 mm	Non-toxic	0 mm	Non-toxic	14 mm
C=C(C)C(C)N(O)c1ccc(Br)c(C)n1 (racemic)	> 128 µM	> 128 µM	4 µM (≈ 1.08 µg/mL)	Non-toxic	35 mm	Non-toxic	13 mm	Non-toxic	12 mm
C=C(C)C(C)N(O)c1ncc(C(F)(F)F)cc1Cl (racemic)	> 128 µM	> 128 µM	128 µM (≈ 35.9 µg/mL)	Non-toxic	15 mm	Non-toxic	0 mm	Non-toxic	13 mm
CO[C@H]1C=CCC[C@@H]1Nc1ccc(Br)cn1 (racemic)	> 128 µM	> 128 µM	> 128 µM	Non-toxic	0 mm	Non-toxic	0 mm	Non-toxic	0 mm
CO[C@H]1C=CCC[C@@H]1N(OC(C)=O)c1ccc(Br)cn1 (racemic)	> 128 µM	> 128 µM	32 µM (≈ 10.9 µg/mL)	Non-toxic	22 mm	Non-toxic	0 mm	Non-toxic	0 mm
C=C(C)C(CC/C(C)=C/CO)N(O)c1cccc(CC)n1 (racemic)	> 128 µM	> 128 µM	2 µM (≈ 0.581 µg/mL)	Non-toxic	31 mm	Non-toxic	18 mm	Non-toxic	19 mm

Continued, in another order:

MIC90 [1]	MIC90 [2]	MIC90 [7]	Structure (SMILES)	Activity [3]	diameter of the inhibition zone (DIZ) [4]	Activity [5]	diameter of the inhibition zone (DIZ) [6]	Activity [8]	diameter of the inhibition zone (DIZ) [9]
> 128 µM	> 128 µM	128 µM (≈ 27.4 µg/mL)	ON(CCc1ccccc1)c1ccccn1	Non-toxic	16 mm	Non-toxic	0 mm	Non-toxic	15 mm
> 128 µM	> 128 µM	> 128 µM	C=CCN(O)c1ccccn1	Non-toxic	14 mm	Non-toxic	0 mm	Non-toxic	12 mm
> 128 µM	> 128 µM	> 128 µM	ON(Cc1cccc(Oc2ccccc2)c1)c1ccccn1	Non-toxic	12 mm	Non-toxic	13 mm	Non-toxic	0 mm
> 128 µM	> 128 µM	128 µM (≈ 34.3 µg/mL)	ON(Cc1ccc(C(F)(F)F)cc1)c1ccccn1	Non-toxic	16 mm	Non-toxic	15 mm	Non-toxic	15 mm
> 128 µM	> 128 µM	128 µM (≈ 36.4 µg/mL)	ON(Cc1ccc(OC(F)(F)F)cc1)c1ccccn1	Non-toxic	17 mm	Non-toxic	14 mm	Non-toxic	15 mm
> 128 µM	> 128 µM	128 µM (≈ 31 µg/mL)	CC(=O)ON(Cc1ccccc1)c1ccccn1	Non-toxic	20 mm	Non-toxic	12 mm	Non-toxic	11 mm
> 128 µM	> 128 µM	≥ 128 µM	ON(Cc1ccccc1)c1cccnc1	Non-toxic	15 mm	Non-toxic	16 mm	Non-toxic	0 mm
> 128 µM	> 128 µM	> 128 µM	ON(Cc1ccccc1)Cc1ccccn1	Non-toxic	0 mm	Non-toxic	0 mm	Non-toxic	0 mm
> 128 µM	> 128 µM	> 128 µM	c1ccc(CNc2ccccn2)cc1	Non-toxic	0 mm	Non-toxic	0 mm	Non-toxic	0 mm
128 µM (≈ 30 µg/mL)	> 128 µM	16 µM (≈ 3.75 µg/mL)	C=C(C)C(CCC(C)=O)N(O)c1ccccn1 (racemic)	Non-toxic	30 mm	Non-toxic	15 mm	Non-toxic	16 mm
128 µM (≈ 22.8 µg/mL)	> 128 µM	8 µM (≈ 1.43 µg/mL)	C=C(C)C(C)N(O)c1ccccn1 (racemic)	Non-toxic	31 mm	Non-toxic	18 mm	Non-toxic	22 mm
128 µM (≈ 29.2 µg/mL)	> 128 µM	8 µM (≈ 1.83 µg/mL)	C=C(C)C(C)N(O)c1ccc2ccccc2n1 (racemic)	Non-toxic	31 mm	Non-toxic	13 mm	Non-toxic	13 mm
128 µM (≈ 24.6 µg/mL)	> 128 µM	4 µM (≈ 0.769 µg/mL)	C=C(C)C(C)N(O)c1cc(C)ccn1 (racemic)	Non-toxic	29 mm	Non-toxic	20 mm	Non-toxic	22 mm
128 µM (≈ 27.2 µg/mL)	≥ 128 µM	2 µM (≈ 0.425 µg/mL)	C=C(C)C(C)N(O)c1ccc(Cl)cn1 (racemic)	Non-toxic	40 mm	Non-toxic	18 mm	Non-toxic	21 mm
